This is an account of results in ChEMBL document CHEMBL4699663, “Design, synthesis, and biological activity of novel semicarbazones as potent Ryanodine receptor1 inhibitors of Alzheimer's disease” (Bioorg Med Chem, 2021).

Converted amounts (≈) assume the structure as drawn. The source made the active and inactive calls. No cut-off for these calls is given here.

For data set [1], the species on record is Homo sapiens. The experiment in a line: Inhibition of RYR-1 R614C mutant (unknown origin) expressed in cells assessed as inhibition of store overload-induced Ca2+ release at 0.1 uM after 3 mins by fura-2AM dye based microscopic analysis relative to control. The format is cell-based.
The species named for data set [2] is Homo sapiens. The experiment in a line: Inhibition of RYR-1 R614C mutant (unknown origin) expressed in cells assessed as inhibition of store overload-induced Ca2+ release at 3 uM after 3 mins by fura-2AM dye based microscopic analysis relative to control. The format is cell-based.
The species entered for data set [3] is Homo sapiens. The experiment in a line: Inhibition of RYR-1 R614C mutant (unknown origin) expressed in cells assessed as inhibition of store overload-induced Ca2+ release at 10 uM after 3 mins by fura-2AM dye based microscopic analysis relative to control. The format is cell-based.
Data set [4] is described as follows: Kinetic aqueous solubility of the compound in PBS at pH 7.4 by turbidimetric analysis. The data set is classed as physicochemical. The note with it: read-out: Kinetic_solubility. A digest of the protocol: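 Turbidimetric kinetic solubility: DMSO stocks were diluted 100-fold into PBS pH 7.4, giving eight final concentrations (1.6–200 mM as printed). After 2 h incubation, absorbance was read at 540 nm. Wells above blank mean + 3 SD counted as turbid, and the highest clear concentration was taken as the solubility.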

Data set [5] concerns the target Acetylcholinesterase (Electrophorus electricus) (UniProt O42275). Nature of the data set: Inhibition of electric eel AChE at 5 uM using acetylthiocholine iodide as substrate preincubated with enzyme for 30 mins followed by substrate addition and measured for 10 mins by Ellman's method relative to control. The note with it: time 40.0 min. A digest of the protocol: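 Electrophorus electricus AChE at 0.25 U/mL, with 60 µM DTNB in 0.05 M phosphate buffer pH 8, was incubated 30 min with the DMSO-dissolved inhibitor. The reaction was then started with 1.5 mM acetylthiocholine iodide and read at 412 nm for 10 min. Percent inhibition was taken from reaction rates versus control, from three experiments run in triplicate.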

The species named for data set [6] is Homo sapiens. Nature of the data set: Inhibition of RYR-1 R614C mutant (unknown origin) expressed in cells assessed as inhibition of store overload-induced Ca2+ release after 3 mins by microscopic analysis. The data set is classed as cell-based. The settings on record: dose microM 0.1-10, time 3.0 min.
For data set [7], the species on record is Homo sapiens. Nature of the data set: Inhibition of RYR-1 R614C mutant (unknown origin) expressed in cells assessed as inhibition of store overload-induced Ca2+ release at 0.1 uM after 3 mins by fura-2AM dye based microscopic analysis. The data set is classed as cell-based.
The species entered for data set [8] is Homo sapiens. The experiment in a line: Inhibition of RYR-1 R614C mutant (unknown origin) expressed in cells assessed as inhibition of store overload-induced Ca2+ release at 3 uM after 3 mins by fura-2AM dye based microscopic analysis. The format is cell-based.
For data set [9], the species on record is Homo sapiens. The experiment in a line: Inhibition of RYR-1 R614C mutant (unknown origin) expressed in cells assessed as inhibition of store overload-induced Ca2+ release at 10 uM after 3 mins by fura-2AM dye based microscopic analysis. The format is cell-based.
Data set [10] in a line: Toxicity in SPF grade FAD mouse assessed as effect on body weight at 3.2 mg/kg, ip administered for 30 consecutive days. The note with it: in vivo, 720 h, time 30 day. The format is organism-based. The method, boiled down: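 Mixed-sex FAD mice, 5 months old, were given 3.2 mg/kg/day intraperitoneally in DMSO (1.12 mg/ml) for 30 consecutive days; controls received the same volume of DMSO. Body weight was measured daily during dosing and reported as mean ± SD (n = 7).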

The subject of data set [11] is Mus musculus. The experiment in a line: Cognitive enhancing effect in SPF grade FAD mouse assessed as reduction in mean escape latency time at 3.2 mg/kg, ip measured on day 2 by Morris water maze test (reference value: 36.72 sec). The format is functional. The settings on record: time 2 day. The method, boiled down: (§1)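 Mixed-sex FAD mice, 5 months old at dosing, given 3.2 mg/kg intraperitoneally in DMSO (1.12 mg/ml) daily for 30 days; controls got the same volume of DMSO. Morris water maze training started after dosing. Mice entered the water facing the wall from four entry points in turn, and time to find and climb the platform was recorded. Data are mean ± SD, analysed by ANOVA.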

Data set [12] relates to Mus musculus. Nature of the data set: Cognitive enhancing effect in SPF grade FAD mouse assessed as reduction in mean escape latency time at 3.2 mg/kg, ip measured on day 3 by Morris water maze test (reference value: 35.59 sec). The format is functional. The note with it: time 3 day. The method, boiled down: as §1
The test system of data set [13] is Mus musculus. The experiment in a line: Cognitive enhancing effect in SPF grade FAD mouse assessed as reduction in mean escape latency time at 3.2 mg/kg, ip measured on day 4 by Morris water maze test (reference value: 31.99 sec). The data set is classed as functional. The note with it: time 4 day. A digest of the protocol:
as §1

Data set [14] relates to Mus musculus. Nature of the data set: Improvement in learning and spatial memory in SPF grade FAD mouse assessed as swimming time on target zone at 3.2 mg/kg, ip measured 24 hrs post trial training by probe test (reference value: 23.1 +/- 1.1 %). The data set is classed as functional.

Chain of Acetylcholinesterase (Electrophorus electricus) (O42275 24-633 limits assumed): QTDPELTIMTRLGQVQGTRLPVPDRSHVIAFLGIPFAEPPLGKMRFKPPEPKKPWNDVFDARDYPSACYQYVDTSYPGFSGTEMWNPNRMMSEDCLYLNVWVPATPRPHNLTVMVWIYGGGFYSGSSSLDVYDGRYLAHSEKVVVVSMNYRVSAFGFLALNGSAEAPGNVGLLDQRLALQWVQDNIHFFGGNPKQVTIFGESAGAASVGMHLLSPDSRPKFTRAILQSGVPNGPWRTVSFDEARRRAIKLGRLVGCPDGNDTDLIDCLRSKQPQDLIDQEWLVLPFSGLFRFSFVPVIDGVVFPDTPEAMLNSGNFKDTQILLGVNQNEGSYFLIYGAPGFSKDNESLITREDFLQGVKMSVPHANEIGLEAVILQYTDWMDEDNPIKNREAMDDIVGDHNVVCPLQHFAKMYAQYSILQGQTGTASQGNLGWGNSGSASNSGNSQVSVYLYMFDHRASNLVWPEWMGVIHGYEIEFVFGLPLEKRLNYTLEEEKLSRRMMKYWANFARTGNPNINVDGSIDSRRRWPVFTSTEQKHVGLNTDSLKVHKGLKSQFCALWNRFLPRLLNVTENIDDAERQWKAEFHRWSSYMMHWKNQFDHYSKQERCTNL

In the case of `CN(/N=C/c1ccc(-c2ccc([N+](=O)[O-])cc2)o1)C(=O)c1cncn1C`, the inhibition in [1] was 24.5%; in data set [2], 70.5%; in data set [3] it was 82.5%; in data set [5], 14.3%; in data set [6] it was “Dose-dependent effect”. Further, the solubility kinetic in [4] was found to be 480 µM (≈ 170 µg/mL).
On to `O=C(NCc1ccc(C(F)(F)F)cc1)N/N=C/c1ccc(-c2ccc([N+](=O)[O-])cc2)o1`, for which the inhibition in data set [1] was 19.7%; in [2], 27.9%; in data set [3], 53.1%; in data set [6], “Dose-dependent effect”.
The corresponding values for `O=C(N/N=C/c1ccc(-c2ccc([N+](=O)[O-])cc2)o1)n1ccnc1` are 26.1%, 48.4%, 68.2% and “Dose-dependent effect”.
For `O=C1CN(/N=C/c2ccc(-c3ccc([N+](=O)[O-])cc3)o2)C(=O)N1`, the inhibition in data set [1] is 30.8%; in data set [2], 73.1%; in [3], 94.2%; in [5] it was 0.1%; in [6], “Dose-dependent effect”.
In the case of `Cc1ccc(NC(=O)N/N=C/c2ccc(-c3ccc([N+](=O)[O-])cc3)o2)cc1`, the inhibition is 10.8% in data set [2], 29.5% in data set [3] and “Dose-dependent effect” in [6].
Turning to `O=C(N/N=C/c1ccc(-c2ccc([N+](=O)[O-])cc2)o1)Nc1ccccc1Cl`, the figures for the inhibition in data set [2], in data set [3] and in [6] were 25.1%, 50.1% and “Dose-dependent effect”, respectively.
Consider `O=C(NCc1cccc(F)c1)N/N=C/c1ccc(-c2ccc([N+](=O)[O-])cc2)o1`, for which the inhibition in data set [2] was 25.8%; in data set [3], 72.1%; in data set [5], 33.6%; in data set [6] it was “Dose-dependent effect”.
Turning to `O=C(N/N=C/c1ccc(-c2ccc([N+](=O)[O-])cc2)o1)Nc1ccc([N+](=O)[O-])cc1`, the inhibition was 14.1% in [2], 32% in data set [3] and “Dose-dependent effect” in data set [6].
Regarding `O=C(NCc1cccc(Cl)c1Cl)N/N=C/c1ccc(-c2ccc([N+](=O)[O-])cc2)o1`, the figures for the inhibition in [3] and in data set [6] were 30.6% and “Dose-dependent effect”, respectively.
With `O=C(NCc1ccc(Cl)cc1Cl)N/N=C/c1ccc(-c2ccc([N+](=O)[O-])cc2)o1`, the inhibition in data set [3] is 16.2%; in data set [5], 8.9%; in [6], “Dose-dependent effect”.
With `O=C(N/N=C/c1ccc(-c2ccc([N+](=O)[O-])cc2)o1)Nc1ccccc1C(F)(F)F`, the inhibition in [1] is 12.6%; in data set [2], 30.1%; in [3], 55.5%; in [6] it was “Dose-dependent effect”.
Take `Cc1ccccc1NC(=O)N/N=C/c1ccc(-c2ccc([N+](=O)[O-])cc2)o1`: the inhibition result in [7], in [8] and in [9] was “inactive” throughout. This compound also had an inhibition in data set [5] of 18.2%.
Turning to `O=C(NCc1ccc(Cl)cc1)N/N=C/c1ccc(-c2ccc([N+](=O)[O-])cc2)o1`, the inhibition is 27.1% in data set [1], 48.6% in [2], 70.4% in [3] and “Dose-dependent effect” in [6].
`COc1ccccc1NC(=O)N/N=C/c1ccc(-c2ccc([N+](=O)[O-])cc2)o1`: the values for the inhibition in [3] and in data set [6] were 30.6% and “Dose-dependent effect”, respectively.
Consider `O=C(N/N=C/c1ccc(-c2ccc([N+](=O)[O-])cc2)o1)Nc1ccccc1`, for which the inhibition in data set [1] was 15.9%; in [2] it was 35.8%; in data set [3], 93.9%; in data set [5], 19.3%; in [6], “Dose-dependent effect”. Further, the solubility kinetic in [4] was 60 µM (≈ 21 µg/mL).
On to `O=C(N/N=C/c1ccc(-c2ccc([N+](=O)[O-])cc2)o1)Nc1ccc(Br)cc1`, for which the inhibition in data set [1] was 13.2%; in data set [2] it was 31.3%; in [3] it was 52.9%; in [6] it was “Dose-dependent effect”.
As for `O=C(NCc1ccc(Cl)c(Cl)c1)N/N=C/c1ccc(-c2ccc([N+](=O)[O-])cc2)o1`, the inhibition in data set [2] is 25.3%; in data set [3], 37.2%; in [6], “Dose-dependent effect”.
For `O=C(NCc1ccccc1F)N/N=C/c1ccc(-c2ccc([N+](=O)[O-])cc2)o1` the same measures were 26.1%, 44.6% and “Dose-dependent effect”.
On to `Cc1cccc(NC(=O)N/N=C/c2ccc(-c3ccc([N+](=O)[O-])cc3)o2)c1`, for which the inhibition is 10.7% in data set [1], 15.2% in [2], 34.6% in data set [3] and “Dose-dependent effect” in [6].
Turning to `O=C(N/N=C/c1ccc(-c2ccc([N+](=O)[O-])cc2)o1)Nc1ccccc1OC(F)(F)F`, the figures for the inhibition in data set [2], in [3] and in [6] were 20.4%, 57.1% and “Dose-dependent effect”, respectively.
As for `O=C(N/N=C/c1ccc(-c2ccc([N+](=O)[O-])cc2)o1)Nc1ccccc1Br`, the inhibition in data set [1] is 20.1%; in data set [2] it was 38.5%; in [3], 67.1%; in [6] it was “Dose-dependent effect”.
The corresponding values for `O=C(N/N=C/c1ccc(-c2ccc([N+](=O)[O-])cc2)o1)Nc1cccc(Br)c1` are 26.7%, 67.1%, 67.1% and “Dose-dependent effect”.
On to `O=C(NCc1ccccc1)N/N=C/c1ccc(-c2ccc([N+](=O)[O-])cc2)o1`, for which the inhibition was 23.1% in data set [2], 48.6% in data set [3] and “Dose-dependent effect” in [6].
Regarding `CN(/N=C/c1ccc(-c2ccc([N+](=O)[O-])cc2)o1)C(=O)n1ccnc1`, the inhibition was 23% in data set [1], 53.5% in [2], 74.9% in [3] and “Dose-dependent effect” in data set [6].
Consider `O=C(N/N=C/c1ccc(-c2ccc([N+](=O)[O-])cc2)o1)c1cnc[nH]1`, for which the inhibition in data set [1] is 31.5%; in [2], 77.2%; in data set [3] it was 93.7%; in data set [5], 24.8%; in data set [6], “Dose-dependent effect”. In addition, the solubility kinetic in data set [4] is 580 µM (≈ 189 µg/mL). For the same compound, the Activity result is recorded as “Non-Toxic” in data set [10] and 35.7% in [14]. Besides, the Time in data set [11] is given as 29.89 s; in data set [12] it was 25.12 s; in data set [13], 16.23 s.
`Cc1ccc(CNC(=O)N/N=C/c2ccc(-c3ccc([N+](=O)[O-])cc3)o2)cc1`: the inhibition is 35.4% in data set [3] and “Dose-dependent effect” in data set [6].
Take `O=C(NCc1ccc(F)cc1)N/N=C/c1ccc(-c2ccc([N+](=O)[O-])cc2)o1`: the inhibition was 23.6% in data set [1], 35.1% in data set [2], 76.1% in [3] and “Dose-dependent effect” in data set [6].
As to `O=C1CN(/N=C/c2ccc(-c3ccc([N+](=O)[O-])cc3)o2)C(O)=N1` [DANTROLENE], in data set [4], the solubility kinetic came to 560 µM (≈ 176 µg/mL).

As usually defined, the inhibition is the share of the control response that was lost under treatment.
